Data on 2 compounds can be found in ChEMBL document CHEMBL4014306, “Pyrazolopyrimidines as Potent Stimulators for Transient Receptor Potential Canonical 3/6/7 Channels” (J Med Chem, 2017).

Activity calls are given as the source filed them. The rule behind the calls is not given here.

Holding throughout (assay type): cell-based
For one test, the species on record is Rattus norvegicus. The test is described as follows: Agonist activity at TRPC6 in rat primary glomerular mesangial cells assessed as increase in intracellular calcium level at 1 uM in presence of TRPC inhibitor […] by Fluo4-AM dye-based fluorescence assay. In outline: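 Rat glomerular mesangial cells, isolated by graded sieving from male Sprague–Dawley rats, collagenase-digested, cultured in RPMI 1640 with 17% FBS. Grown overnight on coverslips, then loaded with 10 μM Fluo4-AM and 0.02% pluronic F-127 for 1 h at 37 °C in 1 mM Ca2+ saline, pH 7.4. Compound at 1 μM. Confocal imaging, ex 488/em 515 nm, read as F/F0. For the 2-APB condition, 30 μM 2-APB for 2 min beforehand and kept during compound application.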
For orientation: Calcium assays in cells follow changes in intracellular calcium, usually with a dye or a luminescent sensor.

In test [1] the target is T1, Short transient receptor potential channel 3 (Homo sapiens) (UniProt Q13507).
T1 sequence (whole entry): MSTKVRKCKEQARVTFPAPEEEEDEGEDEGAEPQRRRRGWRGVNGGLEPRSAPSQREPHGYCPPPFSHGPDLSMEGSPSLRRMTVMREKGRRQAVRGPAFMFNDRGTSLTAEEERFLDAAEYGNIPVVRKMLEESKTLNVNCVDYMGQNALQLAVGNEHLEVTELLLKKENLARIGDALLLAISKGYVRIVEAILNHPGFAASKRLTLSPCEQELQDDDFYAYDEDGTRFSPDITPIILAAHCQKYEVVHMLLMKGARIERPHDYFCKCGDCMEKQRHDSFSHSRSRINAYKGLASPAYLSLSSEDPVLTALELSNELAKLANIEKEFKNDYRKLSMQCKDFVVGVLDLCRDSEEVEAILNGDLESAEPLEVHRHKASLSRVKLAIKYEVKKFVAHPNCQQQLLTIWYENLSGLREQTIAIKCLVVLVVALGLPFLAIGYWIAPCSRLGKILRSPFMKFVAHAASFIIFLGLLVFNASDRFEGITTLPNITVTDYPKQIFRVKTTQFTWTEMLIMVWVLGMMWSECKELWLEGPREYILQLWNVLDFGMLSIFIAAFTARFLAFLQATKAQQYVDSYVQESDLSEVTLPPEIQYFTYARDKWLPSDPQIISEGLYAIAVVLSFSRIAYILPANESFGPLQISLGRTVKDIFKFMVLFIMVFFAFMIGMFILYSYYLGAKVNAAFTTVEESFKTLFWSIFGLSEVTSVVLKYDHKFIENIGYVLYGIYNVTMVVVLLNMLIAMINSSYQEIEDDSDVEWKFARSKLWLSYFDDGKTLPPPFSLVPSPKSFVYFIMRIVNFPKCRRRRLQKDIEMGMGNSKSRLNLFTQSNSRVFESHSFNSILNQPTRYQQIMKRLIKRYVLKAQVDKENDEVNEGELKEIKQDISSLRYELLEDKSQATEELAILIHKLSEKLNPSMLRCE
Description: Agonist activity at human TRPC3 expressed in HEK293 cells assessed as induction of membrane depolarization measured for 2.5 mins in presence of 2 mM Ca2+ by FLIPR membrane potential dye-based fluorescence assay. In outline: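 HEK293 cells stably expressing human TRPC3, run on a FlexStation at 32 °C. Loaded with FMP dye, or Fluo-type Ca2+ dye with 2 mM probenecid. Extracellular NaCl/HEPES saline, pH 7.4, with 2 mM Ca2+ (standard) or 0.5 mM Ca2+. Read as F/F0. In 0.5 mM Ca2+, FMP EC50 from a Hill fit, n = 6.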

Test [2] deals with T2, Short transient receptor potential channel 7 (Homo sapiens) (UniProt Q9HCX4).
T2 sequence (whole entry): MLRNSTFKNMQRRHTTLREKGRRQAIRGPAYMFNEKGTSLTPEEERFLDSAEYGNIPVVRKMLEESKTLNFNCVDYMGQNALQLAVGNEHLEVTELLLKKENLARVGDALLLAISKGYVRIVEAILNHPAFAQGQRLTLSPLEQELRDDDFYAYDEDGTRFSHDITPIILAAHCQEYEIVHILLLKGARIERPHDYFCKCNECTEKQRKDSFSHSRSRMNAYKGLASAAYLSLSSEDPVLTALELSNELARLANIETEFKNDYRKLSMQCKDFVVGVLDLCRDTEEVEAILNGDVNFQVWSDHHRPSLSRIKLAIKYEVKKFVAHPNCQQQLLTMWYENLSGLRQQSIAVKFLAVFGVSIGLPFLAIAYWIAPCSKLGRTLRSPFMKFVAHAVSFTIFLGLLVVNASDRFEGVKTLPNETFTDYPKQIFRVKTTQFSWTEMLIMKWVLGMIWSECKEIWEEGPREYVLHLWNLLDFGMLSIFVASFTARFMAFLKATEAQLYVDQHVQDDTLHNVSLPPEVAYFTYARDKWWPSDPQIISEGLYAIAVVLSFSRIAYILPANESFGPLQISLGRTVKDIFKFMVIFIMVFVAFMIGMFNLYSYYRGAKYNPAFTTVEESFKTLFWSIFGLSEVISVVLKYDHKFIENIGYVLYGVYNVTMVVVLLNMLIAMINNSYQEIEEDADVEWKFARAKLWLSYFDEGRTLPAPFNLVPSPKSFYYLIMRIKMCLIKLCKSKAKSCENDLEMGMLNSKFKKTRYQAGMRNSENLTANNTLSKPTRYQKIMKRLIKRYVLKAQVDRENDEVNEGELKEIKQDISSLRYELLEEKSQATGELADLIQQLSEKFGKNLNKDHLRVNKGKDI
Description: Antagonist activity at human TRPC7 receptor expressed in HEK293 cells assessed as channel desensitization up to 30 uM in presence of 0.1 mM Ca2+ by whole cell patch-clamp method. In outline: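 Whole-cell clamp of TRPC6/M5 or TRPC7 HEK293 cells with 0.1 mM Ca2+ bath and 400 nM free Ca2+ pipette. Ramps +100 to −100 mV every 1 s. Increasing concentrations given consecutively by perfusion (TRPC6 highest 20–100 μM; TRPC7 up to 30 μM). Currents at positive and negative potentials followed for desensitization.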
(In patch-clamp work, channel activity is measured electrically.)

`Cc1nn2c(O)cc(C3CCN(C(=O)OCc4ccccc4)CC3)nc2c1-c1ccc(F)cc1`: in the test filed under Rattus norvegicus, the outcome was inactive.
As to `CCOC(=O)N1CCC(c2cc(O)n3nc(C)c(-c4ccc(F)cc4)c3n2)CC1`, the result in test [1] was inactive. The inhibition result in test [2] is “Active”.
